Reference: ChEMBL document CHEMBL1137834, “Synthesis of cinnamic acid derivatives and their inhibitory effects on LDL-oxidation, acyl-CoA:cholesterol acyltransferase-1 and -2 activity, and decrease of HDL-particle size” (Bioorg Med Chem Lett, 2004)

Key:
Homo sapiens [1] = species on record: Homo sapiens; assay: Antioxidant activity against copper mediated low-density lipoproteins (LDL) oxidation; assay type: functional
In short: (§1)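 Test compounds at final 1 µg/mL. Oxidation read as TBARS, expressed as nmol MDA/mg LDL and % inhibition against LDL + CuSO4 alone. Electromobility was also compared on 0.7% agarose gel.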

Oryctolagus cuniculus = species on record: Oryctolagus cuniculus; assay: Compound inhibited the rHDL-particle rearrangement under presence of LDL at 37 degree C; assay type: functional
In short: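 rHDL particles (98 Å, 2 mg/mL preparation) were incubated at 37 °C for 24 h with human LDL (4 mg/mL preparation) and compound. Products were run on native 8–25% polyacrylamide gradient gel and stained with Coomassie to compare particle size.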

Homo sapiens [2] = species on record: Homo sapiens; assay: Antioxidant activity was determined by measuring the produced thiobarbituric acid reactive substance; assay type: functional; in short: as §1
[3] = target: T1, Sterol O-acyltransferase 2 (Homo sapiens) (UniProt O75908); assay: Inhibitory activity against human Acyl-CoA:cholesterol acyltransferase-2 at 30 ug/mL
T1 sequence (whole entry): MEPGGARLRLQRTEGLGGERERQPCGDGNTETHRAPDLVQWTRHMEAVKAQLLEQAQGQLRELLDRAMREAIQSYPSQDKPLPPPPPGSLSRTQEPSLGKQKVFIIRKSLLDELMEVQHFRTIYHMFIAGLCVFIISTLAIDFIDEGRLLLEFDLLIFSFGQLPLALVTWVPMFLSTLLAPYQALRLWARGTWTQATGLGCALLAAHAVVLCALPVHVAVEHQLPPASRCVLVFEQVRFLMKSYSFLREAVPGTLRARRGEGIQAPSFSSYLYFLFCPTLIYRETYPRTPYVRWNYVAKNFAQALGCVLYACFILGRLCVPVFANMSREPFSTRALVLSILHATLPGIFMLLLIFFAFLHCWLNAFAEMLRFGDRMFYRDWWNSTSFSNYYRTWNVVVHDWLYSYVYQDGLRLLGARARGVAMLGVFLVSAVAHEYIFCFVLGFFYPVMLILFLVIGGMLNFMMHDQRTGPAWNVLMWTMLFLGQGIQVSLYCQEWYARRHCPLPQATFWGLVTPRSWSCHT

[4] = target: T2, Sterol O-acyltransferase 2 (Homo sapiens, UniProt O75908); assay: Inhibitory activity against human Acyl-CoA:cholesterol acyltransferase-2
T2 sequence (O75908 whole entry): T1 sequence (whole entry)

SMILES: COC(=O)[C@H](Cc1ccccc1)NC(=O)/C=C/c1ccc(O)cc1
- IC50 (Homo sapiens [1]): 52 µM
- Inhibition (Oryctolagus cuniculus): 307 µM
- Activity (Homo sapiens [2]): 269 nmol of MDA/mg of LDL
- inhibition [3]: > 70%

SMILES: COC(=O)[C@H](C)NC(=O)/C=C/c1ccc(O)c(O)c1
- Activity (Homo sapiens [2]): 91.5 nmol of MDA/mg of LDL
- inhibition [3]: 0%

SMILES: O=C(CCc1ccc(O)c(O)c1)N[C@@H](CC(=O)OCc1ccccc1)C(=O)OCc1ccccc1
- IC50 (Homo sapiens [1]): 3 µM
- Activity (Homo sapiens [2]): 32.1 nmol of MDA/mg of LDL
- inhibition [3]: > 70%
- IC50 [4]: 81 µM

SMILES: CC(C)(Sc1cc(C(C)(C)C)c(O)c(C(C)(C)C)c1)Sc1cc(C(C)(C)C)c(O)c(C(C)(C)C)c1 [PROBUCOL]
- Activity (Homo sapiens [2]): 263.1 nmol of MDA/mg of LDL
